Active and inactive are the calls of the source. No rule for the calls is given here.
Key:
[1] = tested on: Hepatitis C virus; assay: Antiviral activity against Hepatitis C virus subtype 2a infected in human HuH7 cells; assay type: functional, organism-based, Hepacivirus hominis; conditions: genotype 2a, Huh-7
[2] = tested on: Pseudomonas aeruginosa; assay: Antibacterial activity against multi-resistant Pseudomonas aeruginosa A/16575 after 24 hrs; assay type: functional, organism-based
[3] = tested on: Escherichia coli; assay: Antibacterial activity against Escherichia coli CCM 3954 after 24 hrs; assay type: functional, organism-based
[4] = Cytotoxicity against human HuH7 cells infected with Hepatitis C virus subtype 2a; assay type: cell-based, Huh-7
[5] = tested on: Staphylococcus aureus; assay: Antibacterial activity against methicillin-resistant Staphylococcus aureus MRSA 4591 after 24 hrs; assay type: functional, organism-based
[6] = tested on: CCRF-CEM; assay: Cytostatic activity against human CCRF-CEM cells after 72 hrs by MTT assay; assay type: functional, cell-based
Method in brief: (§1)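 IC50 is the concentration that cuts cell growth by 50%, read by quantitative metabolic MTT staining after a 3-day treatment. The resistant sublines were made by raising the concentration of the cytotoxic drug step by step. CEM-DNR-bulk (daunorubicin-selected) stably overexpresses mrp-1. K562-TAX (paclitaxel-selected) expresses only mdr-1. HCT116p53−/− carries null p53 alleles. BJ and MRC-5 are nonmalignant fibroblasts.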

[7] = tested on: Pseudomonas aeruginosa; assay: Antibacterial activity against Pseudomonas aeruginosa CCM 3955 after 24 hrs; assay type: functional, organism-based
[8] = tested on: MRC5; assay: Cytostatic activity against human MRC5 cells after 72 hrs by MTT assay; assay type: ADME, cell-based; conditions: MRC5, 72 h; method in brief: as §1
[9] = tested on: Pichia kudriavzevii; assay: Antifungal activity against Candida crusei after 48 hrs; assay type: functional, organism-based
[10] = tested on: Staphylococcus aureus; assay: Antibacterial activity against Staphylococcus aureus CCM 3953 after 24 hrs; assay type: functional, organism-based
[11] = tested on: Enterococcus faecalis; assay: Antibacterial activity against Enterococcus faecalis CCM 4224 after 24 hrs; assay type: functional, organism-based
[12] = Cytotoxicity against human HuH7 cells infected with Hepatitis C virus subtype 1b; assay type: cell-based, Huh-7
[13] = tested on: Candida tropicalis; assay: Antifungal activity against Candida tropicalis after 48 hrs; assay type: functional, organism-based
[14] = tested on: K562; assay: Cytostatic activity against human K562 cells after 72 hrs by MTT assay; assay type: functional, cell-based; conditions: K562, 72 h; method in brief: as §1
[15] = Cytostatic activity against human CEM-DNR-bulk cells after 72 hrs by MTT assay; assay type: functional, cell-based; method in brief: as §1
[16] = tested on: HL-60; assay: Antiproliferative activity against human HL60 cells after 72 hrs by XTT assay; assay type: functional, cell-based; conditions: HL-60, 72 h
Method in brief: (§2)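 Antiproliferative test on HL-60 promyelocytic leukemia and HeLa S3 cervical carcinoma cells growing in liquid suspension.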

[17] = tested on: Staphylococcus haemolyticus; assay: Antibacterial activity against methicillin-resistant Staphylococcus haemolyticus A/16568 after 24 hrs; assay type: functional, organism-based
[18] = tested on: HCT-116; assay: Cytostatic activity against human HCT116 cells after 72 hrs by MTT assay; assay type: functional, cell-based; conditions: HCT-116, 72 h; method in brief: as §1
[19] = tested on: A549; assay: Cytostatic activity against human A549 cells after 72 hrs by MTT assay; assay type: functional, cell-based; conditions: A549, 72 h; method in brief: as §1
[20] = tested on: K562; assay: Cytostatic activity against paclitaxel-resistant human K562 cells after 72 hrs by MTT assay; assay type: functional, cell-based; conditions: K562, 72 h; method in brief: as §1
[21] = tested on: Hepatitis C virus; assay: Antiviral activity against Hepatitis C virus subtype 1b infected in human HuH7 cells; assay type: functional, organism-based, Hepacivirus hominis; conditions: genotype 1b, Huh-7
[22] = tested on: HCT-116; assay: Cytostatic activity against p53-deficient human HCT116 cells after 72 hrs by MTT assay; assay type: functional, cell-based; conditions: HCT-116, 72 h; method in brief: as §1
[23] = tested on: Escherichia coli; assay: Antibacterial activity against multi-resistant Escherichia coli C/16702 after 24 hrs; assay type: functional, organism-based
[24] = tested on: Candida albicans; assay: Antifungal activity against Candida albicans after 48 hrs; assay type: functional, organism-based
[25] = Antiproliferative activity against human HeLaS3 cells after 72 hrs by XTT assay; assay type: functional, cell-based; conditions: HeLa S3, 72 h; method in brief: as §2
[26] = tested on: Candida parapsilosis; assay: Antifungal activity against Candida parapsilosis after 48 hrs; assay type: functional, organism-based
[27] = tested on: HepG2; assay: Antiproliferative activity against human HepG2 cells after 72 hrs by XTT assay; assay type: functional, cell-based; conditions: HepG2, 72 h
[28] = tested on: BJ; assay: Cytostatic activity against human BJ cells after 72 hrs by MTT assay; assay type: ADME, cell-based; method in brief: as §1

Row | SMILES | EC50 [1] [µM] | Activity [2] | Activity [3] | CC50 [4] [µM] | Activity [5] | IC50 [6] [µM] | Activity [7] | IC50 [8] [µM] | Activity [9] | Activity [10] | Activity [11] | CC50 [12] [µM] | Activity [13] | IC50 [14] [µM] | IC50 [15] [µM] | IC50 [16] [µM] | Activity [17] | IC50 [18] [µM] | IC50 [19] [µM] | IC50 [20] [µM] | also measured
1 | O=c1[nH]cnc2c1c(-c1ccccc1)cn2[C@@H]1O[C@H](CO)[C@@H](O)[C@H]1O | > 44 | inactive | inactive | > 44 | inactive | > 100 | inactive | > 100 | inactive | inactive | inactive | > 44 | inactive | > 20 | > 20 | > 20 | inactive | > 100 | > 100 | > 20 | EC50 [21]: > 44 µM; IC50 [22]: > 20 µM; Activity [23]: inactive; Activity [24]: inactive; IC50 [25]: > 20 µM; Activity [26]: inactive; IC50 [27]: > 20 µM; IC50 [28]: > 100 µM
2 | CSc1ncnc2c1c(-c1cc3ccccc3o1)cn2[C@@H]1O[C@H](CO)[C@@H](O)[C@H]1O | 29.6 | inactive | inactive | > 44 | inactive | > 20 | inactive | 70.8 | inactive | inactive | inactive | > 44 | inactive | 17.2 | > 20 | 1.21 | inactive | > 20 | > 20 | > 20 | EC50 [21]: 8.03 µM; IC50 [22]: > 20 µM; Activity [23]: inactive; Activity [24]: inactive; IC50 [25]: 1.93 µM; Activity [26]: inactive; IC50 [27]: > 20 µM; IC50 [28]: 67.2 µM
3 | CN(C)c1ncnc2c1c(-c1ccoc1)cn2[C@@H]1O[C@H](CO)[C@@H](O)[C@H]1O | > 44 | inactive | inactive | > 44 | inactive | 13.3 | inactive | > 100 | inactive | inactive | inactive | > 44 | inactive | 1.54 | > 20 | 1.16 | inactive | > 20 | > 20 | 14.9 | EC50 [21]: 7.88 µM; IC50 [22]: > 20 µM; Activity [23]: inactive; Activity [24]: inactive; IC50 [25]: 9.06 µM; Activity [26]: inactive; IC50 [27]: 12.5 µM; IC50 [28]: 99.2 µM
4 | Cc1ncnc2c1c(I)cn2[C@@H]1O[C@H](CO)[C@@H](O)[C@H]1O | 8.75 | inactive | inactive | 13.8 | inactive | 5.48 | inactive | 13.3 | inactive | inactive | inactive | 20.9 | inactive | 17.8 | 12.6 | 2.65 | inactive | 4.72 | 12.2 | > 20 | EC50 [21]: 2.16 µM; IC50 [22]: 7.57 µM; Activity [23]: inactive; Activity [24]: inactive; IC50 [25]: 4.08 µM; Activity [26]: inactive; IC50 [27]: 3.46 µM; IC50 [28]: > 100 µM
5 | CNc1ncnc2c1ccn2[C@@H]1O[C@H](CO)[C@@H](O)[C@H]1O | > 44 | inactive | inactive | > 44 | inactive | > 20 | inactive | 97.8 | inactive | inactive | inactive | > 44 | inactive | > 20 | 4.89 | 12.8 | inactive | > 20 | > 20 | 0.92 | EC50 [21]: 0.82 µM; IC50 [22]: > 20 µM; Activity [23]: inactive; Activity [24]: inactive; IC50 [25]: > 20 µM; Activity [26]: inactive; IC50 [27]: > 20 µM; IC50 [28]: 91.4 µM
6 | Cc1nc(N)c2c(I)cn([C@@H]3O[C@H](CO)[C@@H](O)[C@H]3O)c2n1 | > 44 | inactive | inactive | > 44 | inactive | 9.03 | inactive | 85.8 | inactive | inactive | inactive | > 44 | inactive | 5.12 | 3.48 | 2.05 | inactive | > 20 | 12.1 | 1.11 | EC50 [21]: 2.45 µM; IC50 [22]: > 20 µM; Activity [23]: inactive; Activity [24]: inactive; IC50 [25]: 4.18 µM; Activity [26]: inactive; IC50 [27]: 6.31 µM; IC50 [28]: 24.6 µM
7 | CN(C)c1ncnc2c1c(-c1ccccc1)cn2[C@@H]1O[C@H](CO)[C@@H](O)[C@H]1O | > 44 | inactive | inactive | > 44 | inactive | > 20 | inactive | > 100 | inactive | inactive | inactive | > 44 | inactive | > 20 | > 20 | > 20 | inactive | > 20 | > 100 | > 20 | EC50 [21]: 26.9 µM; IC50 [22]: > 20 µM; Activity [23]: inactive; Activity [24]: inactive; IC50 [25]: > 20 µM; Activity [26]: inactive; IC50 [27]: > 20 µM; IC50 [28]: > 100 µM
8 | CSc1ncnc2c1c(-c1cccs1)cn2[C@@H]1O[C@H](CO)[C@@H](O)[C@H]1O | > 44 | inactive | inactive | > 44 | inactive | > 20 | inactive | > 100 | inactive | inactive | inactive | > 44 | inactive | 11.6 | > 20 | 1.13 | inactive | > 20 | > 20 | > 20 | EC50 [21]: 5.42 µM; IC50 [22]: > 20 µM; Activity [23]: inactive; Activity [24]: inactive; IC50 [25]: 1.96 µM; Activity [26]: inactive; IC50 [27]: > 20 µM; IC50 [28]: 96.9 µM
9 | C#Cc1cn([C@@H]2O[C@H](CO)[C@@H](O)[C@H]2O)c2ncnc(OC)c12 | > 44 | inactive | inactive | > 44 | inactive | > 20 | inactive | > 100 | inactive | inactive | inactive | > 44 | inactive | 0.3 | 3.49 | 0.19 | inactive | 4.06 | 8.16 | 0.38 | EC50 [21]: 0.18 µM; IC50 [22]: 5.14 µM; Activity [23]: inactive; Activity [24]: inactive; IC50 [25]: 1.73 µM; Activity [26]: inactive; IC50 [27]: 12.7 µM; IC50 [28]: 98.4 µM
